One data set relates to MCF7. Description: Compound was evaluated for inhibition of tumor cell growth in MCF-7 cell line. In kind it is functional, cell-based. To be noted: Homo sapiens, read-out: I50. The method in brief:
(§1)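 Cells were grown in folate-free RPMI 1640 with 10% dialyzed FCS and 20 nM leucovorin, seeding SW480 at 8000 and MCF-7 at 10000 cells/well. After 24 h at 37 °C and 5% CO₂, drug diluted in leucovorin-free medium was added to triplicate wells for 96 h. Growth was read by MTT reduction (1 h), followed by DMSO solubilization and absorbance.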

In data set [1] the target is Thymidylate synthase (Escherichia coli, UniProt C3SWJ7). Description: Compound was evaluated for the inhibition of Escherichia coli Thymidylate Synthase. To be noted: read-out: I50.
Thymidylate synthase (Escherichia coli, UniProt C3SWJ7), sequence (C3SWJ7 whole entry): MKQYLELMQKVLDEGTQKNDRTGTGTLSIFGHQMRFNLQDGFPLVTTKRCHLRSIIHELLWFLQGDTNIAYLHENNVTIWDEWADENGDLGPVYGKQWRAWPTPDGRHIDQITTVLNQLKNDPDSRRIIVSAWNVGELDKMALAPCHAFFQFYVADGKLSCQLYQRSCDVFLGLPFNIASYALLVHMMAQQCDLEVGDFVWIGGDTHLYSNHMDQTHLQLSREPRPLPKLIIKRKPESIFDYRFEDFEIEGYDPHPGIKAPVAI
The next data set concerns MOLT-4. Nature of the data set: Compound was evaluated for inhibition of MTX influx into MOLT-4 cells. Particulars: Homo sapiens, read-out: I50. It is filed as functional, cell-based. The gist of the method:
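MOLT-4 cells were grown in folate-free RPMI-1640 with 10% dialyzed FCS and 20 nM leucovorin, then resuspended in pH 7.4 Tris/bicarbonate buffer with 10 mM DTT at 37 °C. Test compound was added with TLC-purified ³H-MTX at t = 0. Timed aliquots were spun through 1-bromododecane, and pellets were NaOH-extracted and scintillation counted. Rates came from 4–5 linear points at ≤10 min.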

In data set [2] the target is Thymidylate synthase (Homo sapiens, UniProt P04818). Description: Compound was evaluated for the inhibition of human Thymidylate Synthase. Particulars: read-out: I50.
Thymidylate synthase (Homo sapiens, UniProt P04818), sequence (P04818 whole entry): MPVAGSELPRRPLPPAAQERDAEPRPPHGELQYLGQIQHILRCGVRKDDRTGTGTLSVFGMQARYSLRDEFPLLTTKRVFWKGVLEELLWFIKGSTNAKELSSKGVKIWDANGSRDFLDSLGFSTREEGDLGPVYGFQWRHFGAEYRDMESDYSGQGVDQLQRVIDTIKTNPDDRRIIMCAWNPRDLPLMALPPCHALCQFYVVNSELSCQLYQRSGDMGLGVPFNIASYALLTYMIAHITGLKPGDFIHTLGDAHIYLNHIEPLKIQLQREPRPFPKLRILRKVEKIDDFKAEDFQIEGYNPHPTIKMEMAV
The nature of data set [3]: It is the ratio of relative maximum velocity to that of apparent kinetic constant.
A further data set has as its system SW480. Nature of the data set: Compound was evaluated for inhibition of tumor cell growth in SW/480 cell line. It is filed as functional, cell-based. Particulars: Homo sapiens, read-out: I50. The method in brief: as §1
In a further data set the test system is Manca. Nature of the data set: Compound was evaluated for inhibition of tumor cell growth in Manca human lymphoma cell line. It is filed as functional, cell-based. Particulars: read-out: I50.
Substrate in data set [4]: C#CCN(Cc1ccc(C(=O)NC(CCC(=O)O)C(=O)O)cc1)Cc1ccc2nc(C)nc(O)c2c1
Description: Relative maximum velocity of Folyl-polyglutamate synthase (relative to control of 50 uM aminopterin). To be noted: Sus scrofa. The gist of the method:
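Substrate activity was measured with partially purified hog liver FPGS, following an earlier published method. Vmax is expressed relative to a control of 50 μM aminopterin that was run in every experiment. Where activity was weak, relative velocity was reported at 200 μM substrate.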

Turning to `C#CCN(Cc1ccc(C(=O)NC(CCC(=O)O)C(=O)O)cc1)Cc1ccc2nc(C)nc(O)c2c1` (stereo unspecified), the IC50 in the data set with MCF7 was more than 100 µM; on Thymidylate synthase [1] it was 515 µM; with MOLT-4, 7 µM; on Thymidylate synthase [2], 83 µM; in the data set on SW480, more than 100 µM. In data set [3], the Ratio turned out to be 2.01.
With `Nc1nc(=O)c2nc(CNc3ccc(C(=O)N[C@@H](CCC(=O)O)C(=O)O)cc3)cnc2[nH]1` [FOLIC ACID], in the data set with MOLT-4, the IC50 is more than 100 µM. Further, in data set [3], the Ratio came out at 0.77.
On to `C#CCN(Cc1ccc(C(=O)NC(CCC(=O)O)C(=O)O)cc1)Cc1ccc2nc(N)nc(O)c2c1` (stereo unspecified), for which the IC50 with Manca was more than 80 µM; in the data set with MCF7, more than 100 µM; on Thymidylate synthase [1], 201 µM; on Thymidylate synthase [2] it was 31 µM; in the data set on SW480 it was more than 100 µM. The Ratio in data set [3] is 1.9.
Consider `C#CCN(Cc1ccc2nc(C)nc(O)c2c1)c1ccc(C(=O)NC(CCC(=O)O)C(=O)O)cc1` (stereo unspecified), for which the IC50 in the data set with Manca is 0.013 µM; in the data set with MCF7, 0.007 µM; at Thymidylate synthase [1], 0.045 µM; with MOLT-4, 1.5 µM; at Thymidylate synthase [2] it was 0.01 µM; in the data set on SW480, 0.05 µM. Also, the Ratio in data set [3] is 1.33.
As to `C#CCN(Cc1ccc2c(c1)C(=O)C[C@H](C)N2)c1ccc(C(=O)NC(CCC(=O)O)C(=O)O)cc1` (stereo partly specified), the IC50 was more than 100 µM with MCF7; 1.88 µM at Thymidylate synthase [1]; 4.5 µM in the data set on MOLT-4; 24 µM at Thymidylate synthase [2]; more than 100 µM with SW480.
`C#CCN(Cc1ccc(C(=O)NC(CCC(=O)O)C(=O)O)cc1)Cc1ccc2c(c1)C(=O)CC(C)=N2` (stereo unspecified): the IC50 is more than 600 µM in the data set with Manca, 1.4 µM at Thymidylate synthase [2] and more than 50 µM in the data set with SW480.
In the case of `Nc1nc(=O)c2c([nH]1)NCC(CNc1ccc(C(=O)N[C@H](CCC(=O)O)C(=O)O)cc1)N2C=O` (stereo partly specified), the IC50 with MOLT-4 worked out at 3.5 µM.
For `CN(Cc1cnc2nc(N)nc(N)c2n1)c1ccc(C(=O)N[C@@H](CCC(=O)O)C(=O)O)cc1` [METHOTREXATE], the IC50 in the data set on MOLT-4 turned out to be 1.4 µM.
For `C#CCN(Cc1ccc(C(=O)NC(CCC(=O)O)C(=O)O)cc1)Cc1ccc2ccnc(O)c2c1` (stereo unspecified), the IC50 was 9 µM with Manca; 22 µM in the data set with MCF7; 4.5 µM in the data set with MOLT-4; 0.74 µM on Thymidylate synthase [2]; more than 100 µM in the data set on SW480. In data set [3], the Ratio was found to be 0.38.
For `C#CCN(Cc1ccc2[nH]c(N)nc(=O)c2c1)c1ccc(C(=O)NC(CCC(=O)O)C(=O)O)cc1` (stereo unspecified), the IC50 came to 0.56 µM in the data set with Manca, 0.8 µM with MCF7, 28 µM in the data set with MOLT-4 and 0.8 µM in the data set on SW480.
For the molecule `Nc1nc(O)c2c(n1)NCC(CNc1ccc(C(=O)N[C@@H](CCC(=O)O)C(=O)O)cc1)N2` (stereo partly specified), the Ratio in data set [3] turned out to be 32.1.
Regarding `C#CCN(Cc1ccc2c(c1)C(=O)N[C@H](C)N2)c1ccc(C(=O)NC(CCC(=O)O)C(=O)O)cc1` (stereo partly specified), the results for the IC50 at Thymidylate synthase [1], at Thymidylate synthase [2] and with SW480 were 1.5 µM, 0.43 µM and 0.6 µM, respectively.

B1: Folylpolyglutamate synthase, mitochondrial (Homo sapiens), Q05932 (protein)
chain: MSRARSHLRAALFLAAASARGITTQVAARRGLSAWPVPQEPSMEYQDAVRMLNTLQTNAGYLEQVKRQRGDPQTQLEAMELYLARSGLQVEDLDRLNIIHVTGTKGKGSTCAFTECILRSYGLKTGFFSSPHLVQVRERIRINGQPISPELFTKYFWRLYHRLEETKDGSCVSMPPYFRFLTLMAFHVFLQEKVDLAVVEVGIGGAYDCTNIIRKPVVCGVSSLGIDHTSLLGDTVEKIAWQKGGIFKQGVPAFTVLQPEGPLAVLRDRAQQISCPLYLCPMLEALEEGGPPLTLGLEGEHQRSNAALALQLAHCWLQRQDRHGAGEPKASRPGLLWQLPLAPVFQPTSHMRLGLRNTEWPGRTQVLRRGPLTWYLDGAHTASSAQACVRWFRQALQGRERPSGGPEVRVLLFNATGDRDPAALLKLLQPCQFDYAVFCPNLTEVSSTGNADQQNFTVTLDQVLLRCLEHQQHWNHLDEEQASPDLWSAPSPEPGGSASLLLAPHPPHTCSASSLVFSCISHALQWISQGRDPIFQPPSPPKGLLTHPVAHSGASILREAAAIHVLVTGSLHLVGGVLKLLEPALSQ
As to B1, the Vmax in data set [4] was determined as 138%.
